Each block holds one molecule with its values, some of them ahead of it. Residues, ends and D or L forms follow the SMILES beside them. *: point of attachment. Cbz = O=C(OCc1ccccc1)*
Key:
Id1 [1] = target: T1, Id1 (Mus musculus, UniProt P20067); test: Circular dichroism; assay type: binding; conditions: AGX51 0–50 μM; AGXA 0–110 μM in DMSO
T1 sequence (P20067 1-148 isoform P20067-2): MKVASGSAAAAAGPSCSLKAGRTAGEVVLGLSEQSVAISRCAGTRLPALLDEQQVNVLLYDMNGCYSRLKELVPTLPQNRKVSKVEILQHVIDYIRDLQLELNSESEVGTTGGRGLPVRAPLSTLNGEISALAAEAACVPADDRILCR

[2] = target: T2, NanoLuc luciferase ID1 fusion protein (Homo sapiens, UniProt P41134); test: NanoBRET target engagement assay in permeabilized 293T cells; assay type: binding
T2 sequence (P41134 1-155): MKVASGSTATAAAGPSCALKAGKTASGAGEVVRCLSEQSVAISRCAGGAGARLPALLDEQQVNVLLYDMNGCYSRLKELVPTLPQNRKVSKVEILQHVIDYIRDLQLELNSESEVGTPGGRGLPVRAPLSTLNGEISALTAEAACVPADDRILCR
Outline: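 293T cells transfected with an N-terminal NanoLuc–ID1 fusion construct and plated 24 h later. Cells received 2 µM fluorescent tracer plus 0–60 µM competitor, then were permeabilised with digitonin (50 µg/mL). NanoBRET Nano-Glo substrate was added and the BRET ratio read, following the kit protocol for intracellular target engagement.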

ID1, ID2, ID3, and ID4 = test: Western blot for ID proteins in HCT116 cells; assay type: cell-based, human; conditions: HCT116, 0–10 μM AGXA, 24 h
HCT116 cells = test: HCT116 cell viability; assay type: cell-based, human; conditions: cell-based assays (HCT116 and 4T1)
Outline: (§1)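 MTT viability: cells seeded at 5000/well and left overnight, then exposed to the test compound for 24 h. MTT (5 mg/mL) was added for 4 h, medium removed and formazan dissolved in DMSO. Absorbance was read at 570 nm.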

[3] = test system: choroidal neovascularization; test: Laser-induced choroidal neovascularization; assay type: in vivo, mouse; conditions: intravitreal 1 μg dose, day 14
Outline: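 Female C57BL/6 mice aged 4–6 weeks had laser rupture of Bruch's membrane at three sites per eye. Test compounds (1 or 5 µg) or DMSO were given intravitreally. At day 14, choroidal flat mounts were stained with FITC-Griffonia simplicifolia lectin, and CNV area was measured by fluorescence image analysis by an observer masked to group.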

Id1 [4] = target: T1, Id1; test: Western blot for Id1 in 4T1 cells; assay type: cell-based; conditions: 4T1, 0–20 μM AGXA, 24 h
Outline: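 4T1 cells were treated 24 h, collected by trypsinization, washed in PBS and lysed in sucrose/Tris pH 8.0/400 mM NaCl/MgCl2/0.5% NP40 buffer with protease inhibitors. Id1 immunoblots were quantified from 700 and 800 channel intensities, blank-subtracted and normalized to tubulin; IC50 reported from blots.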

Id1-E47 interaction = target: T3, Id1-E47 interaction (Mus musculus, UniProt P20067); test: In vitro electrophoretic mobility shift assay; assay type: biochemical; conditions: data not shown
T3 sequence (P20067 1-148 isoform P20067-2): T1 sequence (P20067 1-148 isoform P20067-2)
Outline: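 Bacterially purified full-length E47 was mixed with a 32P-labelled E-box probe from the muscle creatine kinase enhancer, plus BSA, DTT, poly dI-dC, salmon sperm DNA and HeLa nuclear extract, with or without purified full-length Id1. Test compounds in DMSO (or DMSO alone) were added at rising concentrations for 30 min. Complexes were resolved on 5% native PAGE and autoradiographed.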

Id proteins = test: Degradation of Id proteins in cells; assay type: cell-based; conditions: data not shown
Cell viability assays = assay type: cell-based; conditions: data not shown
Outline: as §1

Id1 (59–104) = target: T4, Id1 (59–104) (Mus musculus, UniProt P20067); test: UV crosslinking of AGX51-XL2 to purified Id1 and mass spectrometry; assay type: binding; conditions: UV light 20 minutes
T4 sequence (P20067 59-104): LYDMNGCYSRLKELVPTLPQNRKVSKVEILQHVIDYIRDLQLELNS
Outline: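 Purified Id1 (aa 59–104, 1 µg) was mixed in the dark with 19.7 ng of a benzophenone photoreactive test-compound analog in DMSO and UV-irradiated for 20 min, with a no-UV control. Samples were run in the dark on a 15% denaturing gel and silver stained. Bands were excised for mass spectrometry.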

E47 = target: T5, E47 (Homo sapiens, UniProt P15923); test: UV crosslinking of AGX51-XL2 to E47 and mass spectrometry; assay type: binding; conditions: data not shown
T5 sequence (P15923 1-651 isoform P15923-2): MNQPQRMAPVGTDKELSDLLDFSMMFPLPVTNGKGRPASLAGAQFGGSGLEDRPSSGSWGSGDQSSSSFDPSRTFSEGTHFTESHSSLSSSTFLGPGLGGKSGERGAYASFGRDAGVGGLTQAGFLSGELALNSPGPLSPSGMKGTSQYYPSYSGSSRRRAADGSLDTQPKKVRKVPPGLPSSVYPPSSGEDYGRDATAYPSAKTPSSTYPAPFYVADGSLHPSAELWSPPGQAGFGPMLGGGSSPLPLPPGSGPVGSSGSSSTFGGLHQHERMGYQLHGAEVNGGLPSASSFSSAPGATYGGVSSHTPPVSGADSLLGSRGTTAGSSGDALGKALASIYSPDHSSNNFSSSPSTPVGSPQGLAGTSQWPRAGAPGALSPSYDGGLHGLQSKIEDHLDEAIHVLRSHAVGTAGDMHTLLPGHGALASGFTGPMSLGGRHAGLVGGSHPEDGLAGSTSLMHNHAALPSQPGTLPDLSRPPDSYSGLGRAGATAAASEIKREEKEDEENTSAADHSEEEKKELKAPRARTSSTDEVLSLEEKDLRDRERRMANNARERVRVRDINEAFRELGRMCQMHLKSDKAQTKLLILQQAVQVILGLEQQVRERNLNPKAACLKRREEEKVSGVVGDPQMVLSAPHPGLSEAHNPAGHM

FLAG-ID1 = target: T6, FLAG-ID1 (Homo sapiens, UniProt P41134); test: Ubiquitylation assay in HCT116 and U87 glioma cells; assay type: cell-based; conditions: 60 μM AGX51 2 h, then 20 μM MG132 for 6 h
T6 sequence (P41134 1-155): T2 sequence (P41134 1-155)
Outline: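 HCT116 cells co-transfected with FLAG-tagged ID1 and HA-ubiquitin. After 36 h they were exposed to 60 µM test compound for 2 h, then 20 µM MG132 for a further 6 h. Cells were washed in ice-cold PBS, lysed in TBS (50 mM Tris pH 8.0, 150 mM NaCl) containing 2% SDS, and boiled for 10 min.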

- effect on Id1 secondary structure (CD spectra) (Id1 [1]): greater activity than AGX51
- competition with the AGX51 tracer (BRET ratio) ([2]; 2 μM AGX51 tracer, 0–60 μM competitor, 50 μg/mL digitonin): more efficiently
- reduction in IC50 values relative to AGX51 (HCT116 cells): ~4 fold
Molecule: 6-chloro-2-methyl-N-(4-propoxyphenyl)quinolin-4-amine hydrochloride [AGXA]
- ID1 protein levels relative to AGX51 (ID1, ID2, ID3, and ID4): reduced Id protein levels at lower concentrations than AGX51
- area of CNV, AGXA compared with AGX51 [3]: worked better than AGX51
- Id1 protein levels relative to AGX51 (Id1 [4]): reduced Id protein levels at lower concentrations than AGX51

- ID1 ubiquitylation (FLAG-ID1): ID1 ubiquitylation was observed
Molecule: CC(C)C[C@@H](C=O)NC(=O)[C@H](CC(C)C)NC(=O)[C@H](CC(C)C)NC(=O)OCc1ccccc1 [MG132] (Cbz-Leu-Leu-Leu-aldehyde)

Second part, the molecule before the results:

Molecule: CC(C)c1ccc(NNC(=O)c2cc3ccccc3s2)cc1 [AGX8, N’-(4-isopropylphenyl)benzo[b]thiophene-2-carbohydrazide]
- concentrations required to perturb Id1 in the EMSA assay, relative to AGX51 (Id1-E47 interaction): higher concentrations
- concentrations required to degrade Id proteins in cells, relative to AGX51 (Id proteins): higher concentrations
- IC50 in cell viability assays, relative to AGX51 (Cell viability assays): higher IC50

Molecule: COc1ccccc1C(CCN(Cc1ccccc1)C(=O)CCOCCOCCNC(=O)CCC1=[N+]2C(=Cc3ccc(-c4ccc[nH]4)n3[B-]2(F)F)C=C1)c1ccc2c(c1)OCO2 (stereo not shown) [AGX51 tracer, 3-(17-(benzo[d][1,3]dioxol-5-yl)-14-benzyl-17-(2-methoxyphenyl)-3,13-dioxo-7,10-dioxa-4,14-diazaheptadecyl)-5,5-difluoro-7-(1H-pyrrol-2-yl)-5H-5λ4-dipyrrolo[1,2-c:2’,1’-f][1,3,2]diazaborinin-4-ium]
- BRET ratio ([2]; tracer 0–4 μM, digitonin-permeabilized 293T cells): dose-dependent increase in the BRET ratio

Molecule: O=C(NCCC(c1ccccc1)c1ccccc1)c1ccc(C(=O)c2ccccc2)cc1 [AGX51-XL2, 4-benzoyl-N-(3,3-diphenylpropyl)bezamide]
- covalent binding to Id1 after UV exposure (Id1 (59–104)): covalently binding to Id1 at six residues (V73, P74, T75, P77, Q78, and R80)
- covalent binding to E47 (E47): nor was there evidence of AGX51-XL2 binding to E47

Reference: publication PMC6896334 (Cell reports, 2019)
